In ChEMBL document CHEMBL1152659, “Removal of the 20-methyl group from 2-methylene-19-nor-(20S)-1alpha,25-dihydroxyvitamin D(3) (2MD) selectively eliminates bone calcium mobilization activity” (Bioorg Med Chem, 2009):

Experiments:
[1] = system: Rattus norvegicus; experiment: Effect on bone calcium mobilization in weanling Sprague-Dawley rat assessed as serum calcium level at 87 pmol/day, ip administered for 4 consecutive days measured 24 hrs after last dose; format: functional
Summary of the method: (§1)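 Male weanling rats fed 0.47% Ca + AEK oil for 1 wk, then 0.02% Ca for 3 wk, then 0.47% Ca for 1 wk, then 0.02% Ca for 2 wk. Dosing during the final low-Ca week: four i.p. doses about 24 h apart. Serum Ca measured on blood from severed neck 24 h after the last dose; statistics applied.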

[2] = system: Rattus norvegicus; experiment: Effect on bone calcium mobilization in weanling Sprague-Dawley rat assessed as serum calcium level at 260 pmol/day, ip administered for 4 consecutive days measured 24 hrs after last dose; format: functional; summary of the method: as §1
[3] = system: Rattus norvegicus; experiment: Effect on bone calcium mobilization in weanling Sprague-Dawley rat assessed as serum calcium level at 780 pmol/day, ip administered for 4 consecutive days measured 24 hrs after last dose; format: functional; summary of the method: as §1
[4] = system: Rattus norvegicus; experiment: Effect on intestinal calcium transport in weanling Sprague-Dawley rat assessed as ratio of serosal to mucosal calcium level at 87 pmol/day, ip administered for 4 consecutive days measured 24 hrs after last dose by everted gut sac method; format: functional
Summary of the method: (§2)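 Same rats and regimen: low/normal Ca diet cycling, then four i.p. doses about 24 h apart during the final 0.02% Ca week. First 10 cm of intestine taken 24 h after the last dose; Ca transport measured by everted gut sac.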

[5] = system: Rattus norvegicus; experiment: Effect on intestinal calcium transport in weanling Sprague-Dawley rat assessed as ratio of serosal to mucosal calcium level at 260 pmol/day, ip administered for 4 consecutive days measured 24 hrs after last dose by everted gut sac method; format: functional; summary of the method: as §2
[6] = system: Rattus norvegicus; experiment: Effect on intestinal calcium transport in weanling Sprague-Dawley rat assessed as ratio of serosal to mucosal calcium level at 780 pmol/day, ip administered for 4 consecutive days measured 24 hrs after last dose by everted gut sac method; format: functional; summary of the method: as §2
[7] = system: Rattus norvegicus; experiment: Effect on intestinal calcium transport in weanling Sprague-Dawley rat assessed as ratio of serosal to mucosal calcium level at 7020 pmol/day, ip administered for 4 consecutive days measured 24 hrs after last dose by everted gut sac method; format: functional; summary of the method: as §2
[8] = target: T1, Vitamin D3 receptor (Rattus norvegicus, UniProt P13053); experiment: Displacement of radiolabeled 1-alpha,25-(OH)2D3 from rat recombinant full length VDR
T1 sequence (P13053 whole entry): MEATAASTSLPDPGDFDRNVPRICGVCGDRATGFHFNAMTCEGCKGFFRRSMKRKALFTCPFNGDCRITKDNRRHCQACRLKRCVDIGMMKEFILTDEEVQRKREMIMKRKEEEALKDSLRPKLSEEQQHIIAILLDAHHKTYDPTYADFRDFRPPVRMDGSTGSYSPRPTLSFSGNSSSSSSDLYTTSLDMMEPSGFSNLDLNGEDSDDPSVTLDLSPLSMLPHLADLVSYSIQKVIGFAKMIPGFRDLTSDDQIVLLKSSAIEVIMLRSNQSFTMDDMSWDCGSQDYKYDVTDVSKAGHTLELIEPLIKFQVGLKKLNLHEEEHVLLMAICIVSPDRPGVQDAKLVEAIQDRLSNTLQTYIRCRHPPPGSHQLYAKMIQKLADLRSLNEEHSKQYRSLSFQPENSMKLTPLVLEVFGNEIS

[9] = target: T2, Vitamin D3 receptor (Rattus norvegicus) (UniProt P13053); experiment: Ratio of compound Ki to [3H]1-alpha,25-(OH)2D3 Ki for rat recombinant full length VDR
T2 sequence (whole entry): T1 sequence (P13053 whole entry)

[10] = system: HL-60; experiment: Induction of differentiation of human HL60 promyelocytes into monocytes after 4 days by NBT reduction assay; format: functional, cell-based; conditions: HL-60, 96 h
[11] = system: HL-60; experiment: Ratio of compound ED50 to [3H]1-alpha,25-(OH)2D3 ED50 for induction of differentiation of human HL60 promyelocytes into monocytes after 4 days by NBT reduction assay; format: functional
[12] = target: T1, Vitamin D3 receptor; experiment: Activity at VDR in rat osteosarcoma cells assessed as induction of 24-hydroxylase reporter gene transcription by luciferase reporter gene assay; format: cell-based
Summary of the method: (§3)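 Rat osteosarcoma cells stably transfected with a 24-hydroxylase gene reporter plasmid; luciferase read-out. EC50 from dose–response curves = concentration raising luciferase activity by 50%. Ratio = average of analog EC50 over 1α,25-(OH)2D3 EC50. Duplicates on at least two separate occasions.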

[13] = target: T2, Vitamin D3 receptor (Rattus norvegicus); experiment: Ratio of compound EC50 to [3H]1-alpha,25-(OH)2D3 EC50 for VDR in rat osteosarcoma cells by 24-hydroxylase gene transcriptional activation assay; format: cell-based; summary of the method: as §3
[14] = system: Rattus norvegicus; experiment: Effect on bone calcium mobilization in weanling Sprague-Dawley rat assessed as serum calcium level at 2340 pmol/day, ip administered for 4 consecutive days measured 24 hrs after last dose; format: functional; summary of the method: as §1
[15] = system: Rattus norvegicus; experiment: Effect on bone calcium mobilization in weanling Sprague-Dawley rat assessed as serum calcium level at 7020 pmol/day, ip administered for 4 consecutive days measured 24 hrs after last dose; format: functional; summary of the method: as §1
[16] = system: Rattus norvegicus; experiment: Effect on intestinal calcium transport in weanling Sprague-Dawley rat assessed as ratio of serosal to mucosal calcium level at 2340 pmol/day, ip administered for 4 consecutive days measured 24 hrs after last dose by everted gut sac method; format: functional; summary of the method: as §2

Ki [8]	Ratio Ki [9]	EC50 [10]	EC50 [12]	Ratio EC50 [13]	SMILES	Activity [1]	Activity [2]	Activity [3]	Ratio [4]	Ratio [5]	Ratio [6]	Ratio [7]	Ratio ED50 [11]	Activity [14]	Activity [15]	Ratio [16]
					C=C1[C@H](O)CC(=C/C=C2\CCC[C@]3(C)[C@@H]([C@@H](C)CCCC(C)(C)O)CC[C@@H]23)C[C@H]1O [DP001]	8.4 mg/dL	9.3 mg/dL	11.1 mg/dL	12.3	11.4	10.9					
0.2 nM	2	0.2 nM	0.2 nM	0.67	C=C1[C@H](O)CC(=C/C=C2\CCC[C@]3(C)[C@@H](CCCCC(C)(C)O)CC[C@@H]23)C[C@H]1O	4.3 mg/dL	4.6 mg/dL	4.9 mg/dL	5.6	7.4	10.2	7.8	0.35	5.3 mg/dL	5.1 mg/dL	8.8
0.02 nM	0.2	0.4 nM	0.02 nM	0.07	C=C1[C@H](O)CC(=C/C=C2\CCC[C@@H]3[C@@H]([C@@H](C)CCCC(C)(C)O)CC[C@@H]23)C[C@H]1O		5.7	6.6 mg/dL		8.4	10	14.5	0.2	7.8 mg/dL	8.7 mg/dL	8.5
0.1 nM	1	0.3 nM	0.06 nM	0.2	C=C1[C@H](O)CC(=C/C=C2\CCC[C@@H]3[C@@H](CCCCC(C)(C)O)CC[C@@H]23)C[C@H]1O	4 mg/dL	4.3 mg/dL		7.2	2.3		11.4	0.15	6.1 mg/dL	6.5 mg/dL	7.5
					C=C1/C(=C\C=C2/CCC[C@]3(C)[C@@H]([C@H](C)CCCC(C)(C)O)CC[C@@H]23)C[C@@H](O)C[C@@H]1O [CALCITRIOL]	4.6 mg/dL	5 mg/dL	5.3 mg/dL						6.9 mg/dL		
